Calls of active or inactive are those of the source. The calls are words filed in the database; no cut-off is given here.
Key:
HMEC [1] = test: Selectivity ratio of IC50 for human HMEC cells to IC50 for SKOV3 cells
HL-60 [2] = test: Induction of apoptosis in human HL60 cells assessed as activation of caspase 8 at 2.5 to 10 uM after 24 hrs by Western blotting; format: functional, cell-based
In short: (§1)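 Cells (2×10^5/mL) were exposed to 2.5–10 μM for 24 h, then whole-cell lysates were made. Pro-/cleaved caspase-3, caspase-8, pro-/cleaved caspase-9, PARP (116 kDa full length, 85 kDa fragment) and Bid were probed by Western blot with ECL detection.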

HMEC [3] = test: Selectivity ratio of IC50 for human HMEC cells to IC50 for SGC7901 cells
MDA-MB-468 = test: Selectivity ratio of IC50 for human HMEC cells to IC50 for MDA-MB-468 cells
HMEC [4] = test: Selectivity ratio of IC50 for human HMEC cells to IC50 for A431 cells
HCT-116 [5] = test: Induction of apoptosis in human HCT116 cells assessed as decrease in procaspase 3 expression after 24 hrs by Western blotting; format: functional, cell-based; in short: as §1
HeLa = test: Selectivity ratio of IC50 for human HMEC cells to IC50 for HeLa cells
MCF7 [6] = test: Cytotoxicity against human MCF7 cells after 72 hrs by SRB assay; format: functional, cell-based; conditions: MCF7, 72 h
In short: (§2)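 Adherent human tumour lines were seeded and exposed in triplicate to graded compound concentrations at 37 °C for 72 h. Growth was read by sulforhodamine B staining. IC50 (50% growth inhibition) was obtained by the Logit method from at least three independent experiments and reported as mean ± SD.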

MCF7 [7] = test: Drug resistance index, ratio of IC50 for adriyamycin-resistant human MCF7 cells to IC50 for human MCF7 cells; format: functional
HMEC [8] = test: Selectivity ratio of IC50 for human HMEC cells to IC50 for HL60 cells
HMEC [9] = test: Selectivity ratio of IC50 for human HMEC cells to IC50 for 786-O cells
HL-60 [10] = test: Induction of apoptosis in human HL60 cells assessed as activation of caspase 9 at 2.5 to 10 uM after 24 hrs by Western blotting; format: functional, cell-based; in short: as §1
[11] = target: DNA topoisomerase 2-alpha (Homo sapiens) (UniProt P11388); test: Inhibition of human topoisomerase 2alpha-mediated relaxation of supercoiled pBR322 DNA after 30 mins by agarose gel electrophoresis
DNA topoisomerase 2-alpha (Homo sapiens), sequence (P11388 whole entry): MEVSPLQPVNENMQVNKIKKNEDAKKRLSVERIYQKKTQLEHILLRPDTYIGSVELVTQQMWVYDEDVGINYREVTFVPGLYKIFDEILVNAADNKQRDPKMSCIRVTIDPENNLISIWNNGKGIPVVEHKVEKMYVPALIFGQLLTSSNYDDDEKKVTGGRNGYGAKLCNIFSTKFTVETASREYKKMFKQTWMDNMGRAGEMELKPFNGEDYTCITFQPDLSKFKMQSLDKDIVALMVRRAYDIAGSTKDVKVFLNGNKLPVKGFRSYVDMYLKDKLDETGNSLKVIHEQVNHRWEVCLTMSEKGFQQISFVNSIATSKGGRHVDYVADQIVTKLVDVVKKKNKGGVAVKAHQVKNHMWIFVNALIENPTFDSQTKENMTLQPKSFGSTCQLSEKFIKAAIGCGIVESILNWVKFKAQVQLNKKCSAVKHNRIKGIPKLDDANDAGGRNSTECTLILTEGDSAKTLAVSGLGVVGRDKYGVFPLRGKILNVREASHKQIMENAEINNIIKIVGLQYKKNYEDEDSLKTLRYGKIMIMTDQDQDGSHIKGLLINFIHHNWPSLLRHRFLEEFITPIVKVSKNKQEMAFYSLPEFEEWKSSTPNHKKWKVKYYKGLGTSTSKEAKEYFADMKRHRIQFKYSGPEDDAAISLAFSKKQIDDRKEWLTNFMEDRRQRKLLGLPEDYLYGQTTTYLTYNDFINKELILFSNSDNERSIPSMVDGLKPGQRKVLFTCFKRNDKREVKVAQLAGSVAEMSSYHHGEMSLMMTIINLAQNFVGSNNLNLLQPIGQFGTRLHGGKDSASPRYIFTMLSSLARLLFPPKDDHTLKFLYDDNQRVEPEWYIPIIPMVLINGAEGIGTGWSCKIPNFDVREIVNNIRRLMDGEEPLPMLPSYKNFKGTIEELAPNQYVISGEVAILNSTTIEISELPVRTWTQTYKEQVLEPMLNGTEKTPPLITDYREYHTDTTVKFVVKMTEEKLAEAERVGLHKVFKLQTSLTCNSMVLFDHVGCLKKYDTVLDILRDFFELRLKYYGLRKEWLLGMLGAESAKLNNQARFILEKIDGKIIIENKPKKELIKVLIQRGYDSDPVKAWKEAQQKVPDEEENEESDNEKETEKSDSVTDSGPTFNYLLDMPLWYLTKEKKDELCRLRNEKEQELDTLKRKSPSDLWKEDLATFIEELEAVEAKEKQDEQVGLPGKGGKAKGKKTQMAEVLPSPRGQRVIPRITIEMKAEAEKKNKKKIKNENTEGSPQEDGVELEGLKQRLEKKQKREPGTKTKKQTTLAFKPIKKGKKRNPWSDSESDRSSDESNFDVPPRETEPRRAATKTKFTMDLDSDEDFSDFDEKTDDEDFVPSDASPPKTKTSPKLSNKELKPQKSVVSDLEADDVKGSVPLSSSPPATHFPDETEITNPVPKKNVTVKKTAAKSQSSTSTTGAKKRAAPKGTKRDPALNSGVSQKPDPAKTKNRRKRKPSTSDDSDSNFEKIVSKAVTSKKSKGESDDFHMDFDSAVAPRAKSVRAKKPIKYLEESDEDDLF
In short: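 Supercoiled pBR322 (0.25 μg) incubated with 0.75 unit topo IIα at 37 °C for 30 min. SDS stop. Supercoiled and relaxed forms resolved on 1% agarose/TAE, ethidium bromide stain.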

[12] = target: DNA topoisomerase 2-alpha (Homo sapiens) (UniProt P11388); test: Induction of human topoisomerase 2alpha-mediated poststrand-passage DNA cleavage after 6 mins by agarose gel electrophoresis
In short: (§3)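 Supercoiled pBR322 (0.25 μg) was incubated with 6 units of topo II in cleavage buffer containing 5 mM MgCl2 at 37 °C for 6 min; the post-strand-passage reactions also received 1 mM APPNHP. Reactions were stopped with SDS and proteinase K, digested at 50 °C for 30 min, heated to 70 °C, and run on 1% agarose gels.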

HL-60 [13] = test: Induction of apoptosis in human HL60 cells assessed as DNA ladder formation at 2.5 to 10 uM after 24 hrs using Annexin-V/PI double-staining by flow cytometric analysis; format: functional
In short: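 HL60 cells were treated with 2.5, 5.0, 7.5 or 10.0 μM for 24 h for DNA ladder analysis, representative of three experiments. Apoptotic fractions were measured after 2.5–10 μM for 24 h, or 10 μM over a time course, by Annexin/PI staining and flow cytometry (early plus late apoptotic cells), as mean ± SD of three experiments.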

HMEC [14] = test: Cytotoxicity against human HMEC cells after 72 hrs by MTT assay; format: cell-based
HMEC [15] = test: Selectivity ratio of IC50 for human HMEC cells to IC50 for KB cells
[16] = target: DNA topoisomerase 2-alpha (Homo sapiens) (UniProt P11388); test: Induction of human topoisomerase 2alpha-mediated prestrand-passage DNA cleavage after 6 mins by agarose gel electrophoresis; in short: as §3
HL-60 [17] = test: Induction of apoptosis in human HL60 cells assessed as PARP cleavage at 10 uM after 24 hrs by Western blotting preincubated for 2 hrs with 20 uM pancaspase inhibitor Z-VAD-FMK; format: functional, cell-based
In short: (§4)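 HL60 cells were pretreated with 20 μM Z-IETD-FMK, Z-LEHD-FMK or Z-VAD-FMK, then cultured with 10 μM compound for 24 h. Cleaved PARP and caspases were probed by Western blot. Three independent experiments were run.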

HL-60 [18] = test: Induction of apoptosis in human HL60 cells assessed as caspase 8 cleavage at 10 uM after 24 hrs by Western blotting preincubated for 2 hrs with 20 uM caspase 8 inhibitor Z-IETD-FMK; format: functional, cell-based; in short: as §4
HMEC [19] = test: Selectivity ratio of IC50 for human HMEC cells to IC50 for Rh30 cells
HCT-116 [20] = test: Induction of apoptosis in human HCT116 cells assessed as Bid cleavage at 2.5 to 10 uM after 24 hrs by Western blotting; format: functional, cell-based; in short: as §1
MCF7 [21] = test: Cytotoxicity against adriyamycin-resistant human MCF7 cells over expressing P-glycoprotein after 72 hrs by SRB assay; format: functional, cell-based; conditions: MCF7, 72 h; in short: as §2
HCT-116 [22] = test: Induction of apoptosis in human HCT116 cells assessed as increase in cleaved PARP levels after 24 hrs by Western blotting; format: functional, cell-based; in short: as §1
HL-60 [23] = test: Induction of apoptosis in human HL60 cells assessed as activation of caspase 9 at 10 uM after 24 hrs by Western blotting preincubated for 2 hrs with 20 uM caspase 9 inhibitor Z-LEHD-FMK; format: functional, cell-based; in short: as §4
HCT-116 [24] = test: Induction of apoptosis in human HCT116 cells assessed as increase in cleaved caspase 3 levels after 24 hrs by Western blotting; format: functional, cell-based; in short: as §1
HL-60 [25] = test: Induction of apoptosis in human HL60 cells assessed as increase in cleaved caspase 3 levels after 24 hrs by Western blotting; format: functional, cell-based; in short: as §1

COC1O[C@H](C)[C@@H](C)c2c(C)c3c(c(O)c21)[C@@H]1O[C@H](C)[C@@H](C)c2c(C)c(O)c([C@H]4O[C@H](C)[C@@H](C)c5c(C)c(O)cc(O)c54)c(c21)O3 (some centres not stated) [TRICITRINOL B]
Ratio IC50 (HMEC [1]): 2
Activity (HL-60 [2]): Active
Ratio IC50 (HMEC [3]): 2
Ratio IC50 (MDA-MB-468): 2
Ratio IC50 (HMEC [4]): 2
Activity (HCT-116 [5]): Dose-dependent effect
Ratio IC50 (HeLa): 2
IC50 (MCF7 [6]): 5.76 µM
Ratio IC50 (MCF7 [7]): 1.28
Ratio IC50 (HMEC [8]): 2
Ratio IC50 (HMEC [9]): 2
Activity (HL-60 [10]): Active
inhibition [11]: Dose-dependent effect
Activity [12]: Dose-dependent effect
Activity (HL-60 [13]): 10%
IC50 (HMEC [14]): 7.89 µM
Ratio IC50 (HMEC [15]): 2
Activity [16]: Dose-dependent effect
Activity (HL-60 [17]): inactive
Activity (HL-60 [18]): inactive
Ratio IC50 (HMEC [19]): 2
Activity (HCT-116 [20]): Active
IC50 (MCF7 [21]): 7.41 µM
Activity (HCT-116 [22]): Dose-dependent effect
Activity (HL-60 [23]): Active
Activity (HCT-116 [24]): Dose-dependent effect
Activity (HL-60 [25]): Dose-dependent effect

From ChEMBL document CHEMBL1821706, “Unprecedented citrinin trimer tricitinol B functions as a novel topoisomerase IIα inhibitor” (J Med Chem, 2011)
